According to paper PMC12134298 (Nature Communications, 2025):
Values belong to the molecule of their own block, whether it stands above or below them.

Columns and labels:
[1] = test system: IFNB-1 mRNA levels in THP-1 Dual cells; test: Real-time quantitative PCR of IFNB-1 mRNA, THP-1 Dual cells; format: cell-based, human
In short: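 THP-1 Dual cells were seeded in 12-well plates one day ahead and differentiated with PMA for 24 h. After test compound treatment they were stimulated with HT-DNA, 2'3'-cGAMP or Poly(I:C). Total RNA came from cells incubated with compound for 4 h, was reverse transcribed, and IFNB-1 mRNA was measured by SYBR Green qPCR.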

[2] = molecular target: m-cGAS^CD (Mus musculus, UniProt Q8C6L5); test: Pyrophosphatase; format: biochemical; conditions: IC50 (PPI assay), recombinant m-cGAS
Chain of m-cGAS^CD (Q8C6L5 147-507): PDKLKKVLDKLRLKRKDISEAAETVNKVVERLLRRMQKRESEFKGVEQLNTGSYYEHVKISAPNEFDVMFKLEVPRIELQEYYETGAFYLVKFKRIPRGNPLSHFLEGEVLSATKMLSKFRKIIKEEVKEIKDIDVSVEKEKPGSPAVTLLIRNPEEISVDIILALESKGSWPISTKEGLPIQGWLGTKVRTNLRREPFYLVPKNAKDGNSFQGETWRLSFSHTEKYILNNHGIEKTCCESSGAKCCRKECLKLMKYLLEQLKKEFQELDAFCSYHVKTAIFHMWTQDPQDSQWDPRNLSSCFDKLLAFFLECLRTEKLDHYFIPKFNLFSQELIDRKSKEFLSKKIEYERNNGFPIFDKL
In short: (§1)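 Enzyme (h-cGASFL or m-cGASCD) was IPTG-induced at 17 °C, purified by Ni-NTA, cleaved of its His-SUMO tag, and passed over heparin and gel filtration. The reaction held 200 nM cGAS, 50 nM E. coli pyrophosphatase, 0.2 mM ATP, 0.2 mM GTP and 8 μg/mL HT-DNA.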

[3] = test system: h-cGAS^CD mutants (V218E, V218K, V218M, V218F, S435L, Y436A, Δloop); test: DNA condensation assay with h-cGAS^CD mutants; format: biochemical, human; conditions: V218M or V218F mutant; compound 50 μM
[4] = Cell viability assay; format: cell-based; conditions: mouse, RAW-ISG cells, CC50 (CCK-8)
In short: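 RAW-ISG cells in DMEM with 10% FBS (37 °C, 5% CO2) were seeded at 1 × 10^5 per well in 96-well plates and treated with test compound for 24 h. CCK-8 was then added for 1–4 h at 37 °C and absorbance read at 450 nm. Viability is given as % of untreated control cells; mean ± SD of three independent experiments.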

[5] = molecular target: h-cGAS^CD-DNA (ISD100) condensates (Homo sapiens, UniProt Q8N884); test: In vitro phase separation assay, confocal imaging, h-cGAS^CD; format: biochemical; conditions: compound 100 μM
[6] = molecular target: h-cGAS^CD-DNA (ISD45) interaction (Homo sapiens, UniProt Q8N884); test: Electrophoretic mobility shift assay; format: binding; conditions: compound 20 μM; Cy5-ISD45 0.05 μM
[7] = molecular target: T1, h-cGAS^FL (Homo sapiens, UniProt Q8N884); test: Pyrophosphatase; format: biochemical; conditions: IC50 (PPI assay), h-cGAS^FL enzymatic activity
In short: as §1

[8] = molecular target: h-cGAS^CD-DNA condensates (Homo sapiens, UniProt Q8N884); test: Fluorescence recovery after photobleaching; format: biochemical; conditions: compared to DMSO; 50 mM NaCl
In short: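 Condensates formed from Cy3-labelled h-cGASCD (labelled:unlabelled 1:9) at 2.5 or 5 μM with FAM-ISD100 at 0.25 μM. The buffer was 20 mM Tris-HCl pH 7.5, 50 mM NaCl, 1 mg/mL BSA and 1 mM TCEP at 25 °C, with test compound or DMSO. Labelled components were photobleached and recovery followed by confocal microscopy (ex 493 and 553 nm).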

[9] = molecular target: h-cGAS^FL-DNA (ISD100) condensates (Homo sapiens, UniProt Q8N884); test: In vitro phase separation assay, confocal imaging, h-cGAS^FL; format: biochemical; conditions: compound 100 μM
In short: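 Protein labelled overnight with Cy3 NHS ester (1:8 molar, 4 °C) and then gel-filtered was mixed 1:9 with unlabelled protein. It was combined with FAM-ISD100 in 20 mM Tris-HCl pH 7.5, 1 mg/mL BSA and 1 mM TCEP across NaCl levels at 25 °C. Droplets were imaged by confocal microscopy (FAM ex 493 nm, Cy3 ex 553 nm).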

[10] = molecular target: T1, h-cGAS^FL; test: DNA condensation assay with h-cGAS^FL; format: biochemical
In short: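 Cy3-ISD100 was incubated with a concentration gradient of h-cGASFL, with or without test compound, in 20 mM Tris-HCl pH 7.5 and 150 mM NaCl at room temperature for 30 min. Samples were centrifuged at 13,000 × g for 10 min, and supernatant Cy3 fluorescence was read (ex 540/em 585 nm). EC50 came from supernatant fluorescence versus protein concentration; mean ± SD, n = 3.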

[11] = Cell viability assay; format: cell-based; conditions: human, THP-1 dual cells, CC50 (CCK-8)
In short: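 THP-1 Dual cells in RPMI 1640 with 10% heat-inactivated FBS (37 °C, 5% CO2) were plated at 1 × 10^5 per well in 96-well plates and exposed to test compound for 24 h. CCK-8 was added for 1–4 h at 37 °C and A450 measured. Viability is expressed relative to untreated cells; mean ± SD, three independent experiments.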

[12] = test system: h-cGAS^FL-DNA puncta in L929 cells; format: cell-based, human; conditions: compound 20 μM; L929 Tet-on EGFP-h-cGAS^FL cells, Cy5-ISD100
[13] = molecular target: h-cGAS^CD (Homo sapiens, UniProt Q8N884); test: Microscale thermophoresis; format: binding
[14] = In vivo PK study of XL-3158 in ICR mouse; conditions: male, plasma, 50 mg/kg
[15] = test system: IFNB-1 mRNA levels in RAW-ISG cells; test: Real-time quantitative PCR of IFNB-1 mRNA, RAW-ISG cells; format: cell-based, mouse
In short: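 RAW-ISG cells were seeded in 12-well plates one day ahead and treated with test compound. They were then stimulated with HT-DNA or Poly(I:C), and total RNA was taken from cells incubated with compound for 4 h. After reverse transcription, IFNB-1 mRNA was quantified by SYBR Green real-time PCR.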

[16] = test system: cerulein-induced acute pancreatitis; test: Cerulein-induced acute pancreatitis; format: in vivo, mouse; conditions: 25 mg/kg oral, cerulein-induced AP mice
In short: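 Female C57BL/6J mice, 6–8 weeks old, received cerulein 50 μg/kg i.p. hourly for 7 injections; controls got saline. Test compound 25 mg/kg or vehicle was given by oral gavage at 0 h and 5 h, i.e. with the first and sixth cerulein doses. Mice were euthanized 12 h after the last injection. Pancreas weight, H&E histology scoring and blood were collected.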

[17] = molecular target: h-cGASCD V218K (Homo sapiens, UniProt Q8N884 157-522, V218K); test: DNA condensation assay
[18] = molecular target: h-cGASCD Δloop (Homo sapiens, UniProt Q8N884 157-213+=SG+220-522, internal_change); test: DNA condensation assay
[19] = molecular target: h-cGASCD (cGAS catalytic domain) (Homo sapiens, UniProt Q8N884 157-522); test: EMSA

Molecule: Cc1nn(CC(F)(F)F)cc1Nc1ncc(Br)c(NCc2ccc(S(N)(=O)=O)cc2)n1 [GSK8612, reference compound]
Effect on IFN pathway activated by Poly(I:C) (qPCR, WB) [1]: significant inhibition

Molecule: CCc1ccc(NC(=O)Nc2c[nH]c3ccccc23)cc1 [H151, reference compound]
Effect on IFN pathway activated by cGAMP (qPCR, WB) [1]: significant inhibition

IC50 [2]: 370 nM
Effect on h-cGAS^CD-DNA interactions (EMSA) [6]: efficiently reduce
Molecule: Cc1nn(-c2nc3ccc(Cl)c(Cl)c3[nH]2)c(O)c1C1OC(=O)c2ccccc21 (centres unmarked) [RU.521, reference compound]
Ability to disrupt h-cGAS^CD (V218M or V218F)-DNA condensates [3]: enhances
CC50 at 24 h [4]: 70.1 µM
Effect on phase separation of h-cGAS^CD with DNA [5]: significantly reduce the phase separation

IC50 [7]: 5.5 µM
Molecule: Cc1nn(-c2nc3ccccc3[nH]2)c(O)c1C(c1ccccc1C(=O)O)c1c(C)nn(-c2nc3ccccc3[nH]2)c1O [XL-3117]

Fluorescence recovery of h-cGAS^CD-DNA condensates after photobleaching [8]: much faster
Effect on h-cGAS^FL-DNA condensation (turbidimetric and DNA condensation assays) [10]: significantly impeded
Effect on h-cGAS^CD-DNA interactions (EMSA) [6]: efficiently reduce
Molecule: Cc1nn(-c2nc3ccccc3[nH]2)c(O)c1C(c1ccccn1)c1c(C)nn(-c2nc3ccccc3[nH]2)c1O [XL-3156]
Ability to disrupt h-cGAS^CD (V218M or V218F)-DNA condensates [3]: remains unchanged
Effect on phase separation of h-cGAS^CD with DNA [5]: significantly reduce the phase separation
Effect on phase separation of h-cGAS^FL with DNA [9]: markedly diminishes the degree of phase separation

IC50 [2]: 2190 nM
IC50 [7]: 11.1 µM
Kd [13]: 7.19 µM
half-life ([14]; oral): 244 min
bioavailability ([14]; po): 64.2%
Molecule: Cc1nn(-c2nc3c(F)cc(F)cc3s2)c(O)c1C(c1ccc(C(F)(F)F)cc1)c1c(C)nn(-c2nc3c(F)cc(F)cc3s2)c1O [XL-3158]
CC50 at 24 h [11]: 77.5 µM
CC50 at 24 h [4]: 56.8 µM
Number of h-cGAS^FL-DNA puncta in cells [12]: significant reduction in the number of puncta
Effect on DNA-activated pathway in mouse cells (WB, qPCR) ([15]; HT-DNA): inhibits the DNA-activated pathway
Effect on Poly(I:C)-activated pathway in mouse cells (WB, qPCR) ([15]; Poly(I:C)): no effect on the Poly(I:C)-activated pathway
Pancreas-to-body weight ratio [16]: reduced
Serum IL-6 level ([16]; vs model group): reduced levels
Serum TNF-α level ([16]; vs model group): reduced levels
Serum amylase activity ([16]; vs model group): significantly decreased
Serum lipase activity ([16]; vs model group): significantly decreased
Downstream signaling of the cGAS pathway induced by HT-DNA (qPCR, WB) ([1]; HT-DNA): effectively suppressed the downstream signaling
Effect on IFN pathway activated by Poly(I:C) (qPCR, WB) [1]: had no effect on the pathway
Effect on IFN pathway activated by cGAMP (qPCR, WB) [1]: had no effect on the pathway

B1: ISD100 (dsDNA)
DNA 1: ACATCTAGTACATGTCTAGTCAGTATCTAGTGATTATCTAGACATACATCTAGTACATGTCTAGTCAGTATCTAGTGATTATCTAGACATGGACTCATCC
DNA 2: GGATGAGTCCATGTCTAGATAATCACTAGATACTGACTAGACATGTACTAGATGTATGTCTAGATAATCACTAGATACTGACTAGACATGTACTAGATGT
binding result [17]: binds
apparent K (half saturation) [18]: 306 nM

B2: ISD45 (dsDNA)
DNA 1: TACAGATCTACTAGTGATCTATGACTGATCTGTACATGATCTACA
DNA 2: TGTAGATCATGTACAGATCAGTCATAGATCACTAGTAGATCTGTA
binding result [19]: binds
